These results are taken from PubChem BioAssay.

Structures are written as SMILES. The source made the active and inactive calls.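 How the source made its calls, unless noted: active means duplicate-averaged activation above buffer control mean plus 5 SD of those controls; inactive means the rest.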

Chain of Potassium voltage-gated channel subfamily KQT member 1 (Homo sapiens) (P51787 whole entry, looked up): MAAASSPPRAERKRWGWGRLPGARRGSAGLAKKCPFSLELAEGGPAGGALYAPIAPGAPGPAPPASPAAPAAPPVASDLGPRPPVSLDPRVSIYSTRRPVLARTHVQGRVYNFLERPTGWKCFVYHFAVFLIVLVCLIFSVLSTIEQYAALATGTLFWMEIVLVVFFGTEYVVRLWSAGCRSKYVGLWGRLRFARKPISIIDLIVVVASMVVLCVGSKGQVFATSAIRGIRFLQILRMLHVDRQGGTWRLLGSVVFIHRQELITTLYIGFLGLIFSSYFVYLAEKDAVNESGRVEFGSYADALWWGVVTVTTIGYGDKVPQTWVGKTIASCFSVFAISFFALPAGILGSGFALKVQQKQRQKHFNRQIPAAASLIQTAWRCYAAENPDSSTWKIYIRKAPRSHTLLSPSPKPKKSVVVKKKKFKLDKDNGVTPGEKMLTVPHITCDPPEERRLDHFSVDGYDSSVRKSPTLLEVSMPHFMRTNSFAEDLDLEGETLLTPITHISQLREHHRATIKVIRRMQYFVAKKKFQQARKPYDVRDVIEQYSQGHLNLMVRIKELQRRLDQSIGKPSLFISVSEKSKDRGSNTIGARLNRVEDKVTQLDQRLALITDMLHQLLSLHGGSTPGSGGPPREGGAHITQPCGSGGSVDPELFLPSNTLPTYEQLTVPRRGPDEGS

System in one experiment: not listed separately
The experiment in a line: thallium flux activation in parental CHO cells, counter-screen for KCNQ1 potentiator project (AID 493006).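 On activation: fluorescence ratio of max minus min over baseline after K+ and Tl+ depolarization.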 The note with it: parental CHO-K1 cells, FluxOR thallium flux, at 10 µM; hits give high values. Put shortly:
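Benchmarks – buffer and R-L3 controls · Assay system – untransfected host CHO-K1 cells with FluxOR thallium dye · Measure – fluorescence change ratio scaled 0% buffer, 100% R-L3 · Technique – kinetic thallium-flux fluorescence · Timing – overnight 37 °C plating, 90 min RT dye, 20 min compound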
In the case of `CC12CCC(C/C1=N\N=C1\NC(=O)/C(=C\c3ccc(Cl)cc3)S1)C2(C)C` (stereo not given), the activation is 175% (active).
As for `Cc1cc(C)n(/N=C/c2cc(Cl)cc(Cl)c2O)c(=O)c1`, the result was inactive.
As for `Cn1c(=S)[nH]c2scc(-c3cccs3)c2c1=O`, the activation is 524% (active).
With `CCc1ccc(/C=N/NC(=O)Cc2cccn2C)cc1`, the outcome was inactive.
Turning to `CCN(CC)C(=S)NC(=O)c1ccc(Cl)cc1Cl`, the activation was 226% (active).
Consider `COc1ccc(-c2nc3ccc(C(=O)NCC(OC)OC)cc3nc2-c2ccc(OC)c(OC)c2)cc1OC`, for which the outcome was inactive.
On the same count and under the same terms, for `OC(CNC1CCCCC1)COCCOc1ccc(Br)cc1` (stereo not given) the value was “inactive”; for `Cc1ccc(C)c2sc(NC(=O)c3nc4ccccc4s3)nc12`, “inactive”; for `CCC(=O)Nc1cc(-c2nn3c(C)nnc3s2)ccc1C`, “inactive”.
Take `COc1ccccc1NC(=O)Cn1cnc2c(oc3nc4c(cc32)CCCC4)c1=O`: the outcome was inactive.
The same measure, in the same setting: the same measure for `O=C(c1ccc(COc2ccc(Cl)cc2)o1)N1CCN(Cc2ccc3c(c2)OCO3)CC1`: “inactive”.
As to `O=C(NC(=S)N1CCc2ccccc21)c1ccco1`, the activation was 198% (active).
With `COCCCNC(=O)CC(NS(=O)(=O)c1ccc(F)cc1)c1ccc(OC)cc1` (stereo not given), the result was inactive.
With `O=C(CC1C(=O)NCCN1Cc1cccc(F)c1)NCCCN1CCCC1=O` (stereo not given), the result was inactive.
As to `CC(C)(C)NC(=O)C(=O)NNC(=O)c1cccc(Br)c1`, the activation was 242% (active).
For `O=C(Nc1cccc(NC(=O)c2c(F)cccc2F)n1)c1c(F)cccc1F`, the outcome was inactive.
The same measure, in the same setting: for `CCOC(=O)c1oc2c(CN3CCCCC3C)c(O)ccc2c(=O)c1-c1ccc(OC)c(OC)c1` (stereo not given) the value was “inactive”; for `Cc1nn2c(c1-c1ccccc1)NC1=C(C(=O)CCC1)C2c1ccccc1` (stereo not given), “inactive”; for `CSc1nc(C)c2c(n1)N(c1ccc(C(C)C)cc1)CC2`, “inactive”.
Regarding `CC1CCc2sc(-c3n[nH]c(=S)o3)cc2C1` (stereo not given), the activation was 207% (active).
`CCOc1ccc(/C=C2/SC(=O)NC2=S)cc1`: the activation was 425% (active).
Regarding `COC(=O)c1ccc(COC(=O)c2ccccn2)cc1`, the result was inactive.
With `Cc1cc(NC(c2cccnc2)c2c(C)[nH]c3ccccc23)no1` (stereo not given), the outcome was inactive.
For `Cc1ccc(N=Nc2ccc(O)c3ncccc23)cc1C`, the activation was 154% (active).
Turning to `CC(C)(C)c1cc(-c2csc(Nc3ccccc3)[n+]2Cc2ccc(C(=O)O)cc2)cc(C(C)(C)C)c1O`, the activation is 327% (active).
Take `Cc1ccc2nc(NC(=S)NC(=O)c3ccco3)sc2c1`: the activation is 360% (active).
Take `CC1Cc2ccccc2N1C(=S)NC(=O)c1cccc(Br)c1` (stereo not given): the activation is 726% (active).
For `COc1ccccc1OCCSc1nc2ccccc2n1CCC(=O)O`, the result was inactive.
`Cc1cccc(N=Cc2cc(Br)cc(Cl)c2O)c1`: the activation was 188% (active).
For the compound `CC(=O)O[C@H]1CSC[C@H]1NC(=O)c1ccccc1`, the result was inactive.
Take `CC(C)N(Cc1ccccc1)C(=S)NC(=O)C1(C)CC1(Cl)Cl` (stereo not given): the activation is 357% (active).
On to `O=C(NCC1CCCO1)c1ccc2c(c1)S(=O)(=O)c1ccccc1C2=O` (stereo not given), for which the outcome was inactive.
`C=CCOc1ccc(/C=C2\SC(=S)N(NS(=O)(=O)c3ccc(C)cc3)C2=O)cc1`: the activation was 447% (active).
On to `O=C(NC(=S)N1CCc2ccccc21)c1ccccc1Br`, for which the activation was 537% (active).
Consider `CCN(CC)S(=O)(=O)c1cccc(C(=O)N[C@H](C(=O)NNC(=O)c2ccccc2)C(C)C)c1`, for which the outcome was inactive.
With `Oc1ccc(CN2CCCCC2)c2cccnc12`, the activation was 170% (active).
Regarding `Cc1ccc(-c2ccc(=O)n(Cc3cccc(Br)c3)n2)cc1`, the outcome was inactive.
For the compound `CC(C)c1ccc(NC(=O)C2CC(=O)N=C(N)S2)cc1` (stereo not given), the activation was 164% (active).
With `COc1ccc(/C=C2\SC(=Nc3ccccc3OC)NC2=O)cc1`, the outcome was inactive.
On to `CC(CCc1ccccc1)NC(=O)COc1cc(F)ccc1[N+](=O)[O-]` (stereo not given), for which the outcome was inactive.

The next experiment concerns the target Potassium voltage-gated channel subfamily KQT member 1 (Homo sapiens) (UniProt P51787). Briefly: KCNQ1 potassium channel potentiators, confirmation, FluxOR thallium flux, CHO cells, duplicates (AID 493007;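 active means potentiation averaged over duplicate wells exceeding buffer-only control mean by more than 3 SD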;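 on outcome: cells depolarized by a potassium plus thallium sulfate stimulus after compound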). The note with it: KCNQ1 cell line, FluxOR thallium flux fluorescence, at 10 µM; hits give high values, % of reference activator effect, buffer zero. The essentials:
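Material: CHO cells stably expressing the KCNQ1 potassium channel / Times: dye 90 min then compound 20 min, both at room temperature / Detection: kinetic thallium influx fluorescence with FluxOR dye, 10 s baseline, 110 s post-stimulus / Benchmarks: buffer-only wells as 0% and R-L3 activator as 100% / Replicates: each compound tested in duplicate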
Take `CC12CCC(C/C1=N\N=C1\NC(=O)/C(=C\c3ccc(Cl)cc3)S1)C2(C)C` (stereo not given): the potentiation is 74.5% (active).
In the case of `Cc1cc(C)n(/N=C/c2cc(Cl)cc(Cl)c2O)c(=O)c1`, the result was inactive.
For `Cn1c(=S)[nH]c2scc(-c3cccs3)c2c1=O`, the potentiation is 218% (active).
For `CCc1ccc(/C=N/NC(=O)Cc2cccn2C)cc1`, the outcome was inactive.
With `CCN(CC)C(=S)NC(=O)c1ccc(Cl)cc1Cl`, the potentiation is 50% (active).
As for `COc1ccc(-c2nc3ccc(C(=O)NCC(OC)OC)cc3nc2-c2ccc(OC)c(OC)c2)cc1OC`, the result was inactive.
For `OC(CNC1CCCCC1)COCCOc1ccc(Br)cc1` (stereo not given), the outcome was inactive.
Take `Cc1ccc(C)c2sc(NC(=O)c3nc4ccccc4s3)nc12`: the potentiation was 18% (active).
For the compound `CCC(=O)Nc1cc(-c2nn3c(C)nnc3s2)ccc1C`, the outcome was inactive.
For the compound `COc1ccccc1NC(=O)Cn1cnc2c(oc3nc4c(cc32)CCCC4)c1=O`, the result was inactive.
As for `O=C(c1ccc(COc2ccc(Cl)cc2)o1)N1CCN(Cc2ccc3c(c2)OCO3)CC1`, the potentiation was 25% (active).
As to `O=C(NC(=S)N1CCc2ccccc21)c1ccco1`, the potentiation was 49.5% (active).
In the case of `COCCCNC(=O)CC(NS(=O)(=O)c1ccc(F)cc1)c1ccc(OC)cc1` (stereo not given), the result was inactive.
For `O=C(CC1C(=O)NCCN1Cc1cccc(F)c1)NCCCN1CCCC1=O` (stereo not given), the outcome was inactive.
Turning to `CC(C)(C)NC(=O)C(=O)NNC(=O)c1cccc(Br)c1`, the potentiation is 34% (active).
Regarding `O=C(Nc1cccc(NC(=O)c2c(F)cccc2F)n1)c1c(F)cccc1F`, the result was inactive.
Consider `CCOC(=O)c1oc2c(CN3CCCCC3C)c(O)ccc2c(=O)c1-c1ccc(OC)c(OC)c1` (stereo not given), for which the outcome was inactive.
For `Cc1nn2c(c1-c1ccccc1)NC1=C(C(=O)CCC1)C2c1ccccc1` (stereo not given), the outcome was inactive.
In the case of `CSc1nc(C)c2c(n1)N(c1ccc(C(C)C)cc1)CC2`, the outcome was inactive.
`CC1CCc2sc(-c3n[nH]c(=S)o3)cc2C1` (stereo not given): the potentiation is 30% (active).
In the case of `CCOc1ccc(/C=C2/SC(=O)NC2=S)cc1`, the potentiation is 138% (active).
For `COC(=O)c1ccc(COC(=O)c2ccccn2)cc1`, the potentiation is 65% (active).
`Cc1cc(NC(c2cccnc2)c2c(C)[nH]c3ccccc23)no1` (stereo not given): the outcome was inactive.
For `Cc1ccc(N=Nc2ccc(O)c3ncccc23)cc1C`, the potentiation was 24.5% (active).
On to `CC(C)(C)c1cc(-c2csc(Nc3ccccc3)[n+]2Cc2ccc(C(=O)O)cc2)cc(C(C)(C)C)c1O`, for which the potentiation was 54.5% (active).
Consider `Cc1ccc2nc(NC(=S)NC(=O)c3ccco3)sc2c1`, for which the potentiation was 138% (active).
`CC1Cc2ccccc2N1C(=S)NC(=O)c1cccc(Br)c1` (stereo not given): the potentiation is 224% (active).
On to `COc1ccccc1OCCSc1nc2ccccc2n1CCC(=O)O`, for which the outcome was inactive.
Regarding `Cc1cccc(N=Cc2cc(Br)cc(Cl)c2O)c1`, the potentiation is 27% (active).
Turning to `CC(=O)O[C@H]1CSC[C@H]1NC(=O)c1ccccc1`, the outcome was inactive.
With `CC(C)N(Cc1ccccc1)C(=S)NC(=O)C1(C)CC1(Cl)Cl` (stereo not given), the potentiation was 138% (active).
As for `O=C(NCC1CCCO1)c1ccc2c(c1)S(=O)(=O)c1ccccc1C2=O` (stereo not given), the result was inactive.
Turning to `C=CCOc1ccc(/C=C2\SC(=S)N(NS(=O)(=O)c3ccc(C)cc3)C2=O)cc1`, the potentiation was 444% (active).
Take `O=C(NC(=S)N1CCc2ccccc21)c1ccccc1Br`: the potentiation is 208% (active).
Regarding `CCN(CC)S(=O)(=O)c1cccc(C(=O)N[C@H](C(=O)NNC(=O)c2ccccc2)C(C)C)c1`, the result was inactive.
Consider `Oc1ccc(CN2CCCCC2)c2cccnc12`, for which the potentiation was 47% (active).
`Cc1ccc(-c2ccc(=O)n(Cc3cccc(Br)c3)n2)cc1`: the outcome was inactive.
As to `CC(C)c1ccc(NC(=O)C2CC(=O)N=C(N)S2)cc1` (stereo not given), the potentiation was 41.5% (active).
Regarding `COc1ccc(/C=C2\SC(=Nc3ccccc3OC)NC2=O)cc1`, the result was inactive.
With `CC(CCc1ccccc1)NC(=O)COc1cc(F)ccc1[N+](=O)[O-]` (stereo not given), the result was inactive.
